Values after ≈ are worked out from the molar mass of the structure shown. Active and inactive are the calls of the source. No cut-off for these calls is given here.
Legend:
[1] = target: Tubulin beta chain (Sus scrofa) (UniProt P02554); details: 10 ug/mL
Escherichia coli [2] = assay: Antimicrobial activity against Escherichia coli N43 expressing AcrAB efflux pump mutant incubated for 24 hrs by broth microdilution method; type: functional; details: N43, 24 h
Escherichia coli [3] = assay: Antimicrobial activity against Escherichia coli W4573 incubated for 24 hrs by broth microdilution method; type: functional; details: W4573, 24 h
Summary of the method: (§1)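 CLSI broth microdilution. Log-phase bacteria at 10⁵ CFU/mL were exposed to 2-fold serial dilutions (64 to 0.016 μg/mL) in cation-adjusted Mueller-Hinton broth, 5% defibrinated sheep blood added for Streptococcus. Incubated aerobically 24 h at 37 °C. Growth read as OD600; MIC taken as the lowest concentration giving 90% growth inhibition.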

Escherichia coli [4] = assay: Antimicrobial activity against ESBL producing Escherichia coli ATCC BAA-201 expressing TEM3 lactamase incubated for 24 hrs by broth microdilution method; type: functional; details: ATCC BAA-201, 24 h
Summary of the method: as §1

Enterococcus faecalis [5] = assay: microbe, parasite or virus in culture; type: functional; details: ATCC 51575, 24 h
Enterococcus faecalis [6] = assay: microbe, parasite or virus in culture; type: functional; details: ATCC 19433, 24 h
Staphylococcus aureus [7] = assay: Antimicrobial activity against methicillin-resistant Staphylococcus aureus Mu3 incubated for 24 hrs by broth microdilution method; type: functional; details: Mu3, 24 h
Staphylococcus aureus [8] = assay: microbe, parasite or virus in culture; type: functional; details: ATCC 33591, 24 h
Staphylococcus aureus [9] = assay: microbe, parasite or virus in culture; type: functional; details: ATCC 49951, 24 h
Staphylococcus aureus [10] = assay: microbe, parasite or virus in culture; type: functional; details: 8325-4, 24 h
Enterococcus faecalis [11] = assay: Stimulation of Enterococcus faecalis FtsZ self-polymerization at 40 ug/mL by microtiter plate-based light scattering assay
Summary of the method: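 Purified E. faecalis FtsZ (10 μM) mixed with compound (0–40 μg/mL) and 1 mM GTP in 50 mM Tris-HCl pH 7.4, 50 mM KCl, 2 mM magnesium acetate, 10 mM CaCl2. Polymerization followed continuously as light scattering (A340) at 25 °C over 400 min.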

[12] = target: T1, Cell division protein FtsZ (Escherichia coli K-12) (UniProt P0A9A6); assay: Stimulation of Escherichia coli FtsZ self-polymerization at 40 ug/mL by microtiter plate-based light scattering assay
T1 sequence (whole entry): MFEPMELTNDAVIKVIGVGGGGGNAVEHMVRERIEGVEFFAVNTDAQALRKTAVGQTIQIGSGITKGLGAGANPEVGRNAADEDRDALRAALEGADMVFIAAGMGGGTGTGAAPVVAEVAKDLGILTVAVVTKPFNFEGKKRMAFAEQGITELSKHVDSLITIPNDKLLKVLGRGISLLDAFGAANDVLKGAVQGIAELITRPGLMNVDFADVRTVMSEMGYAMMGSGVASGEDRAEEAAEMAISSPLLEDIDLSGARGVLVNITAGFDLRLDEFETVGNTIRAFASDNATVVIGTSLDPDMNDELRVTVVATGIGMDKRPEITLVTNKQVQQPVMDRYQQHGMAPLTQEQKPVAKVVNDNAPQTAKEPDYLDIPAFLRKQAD

[13] = target: T2, Cell division protein FtsZ (Staphylococcus aureus) (UniProt P0A031); assay: Stimulation of Staphylococcus aureus FtsZ self-polymerization at 40 ug/mL by microtiter plate-based light scattering assay
T2 sequence (whole entry): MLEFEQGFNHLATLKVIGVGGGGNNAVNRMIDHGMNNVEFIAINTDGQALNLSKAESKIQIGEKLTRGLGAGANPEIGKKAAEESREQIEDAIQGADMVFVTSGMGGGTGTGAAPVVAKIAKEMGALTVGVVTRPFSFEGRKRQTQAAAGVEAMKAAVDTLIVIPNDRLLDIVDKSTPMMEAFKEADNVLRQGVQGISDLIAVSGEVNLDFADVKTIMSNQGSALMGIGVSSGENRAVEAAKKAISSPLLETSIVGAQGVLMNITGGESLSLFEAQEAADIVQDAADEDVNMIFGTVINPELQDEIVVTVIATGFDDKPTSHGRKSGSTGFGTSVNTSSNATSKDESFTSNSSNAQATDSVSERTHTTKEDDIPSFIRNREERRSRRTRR

[14] = target: T3, Cell division protein FtsZ (Staphylococcus aureus, UniProt P0A031); assay: Binding affinity to Staphylococcus aureus FtsZ expressed in Escherichia coli BL21 (DE3) at 25 degC by fluorescence anisotropy assay
T3 sequence (P0A031 whole entry): T2 sequence (whole entry)
Summary of the method: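 Intrinsic compound fluorescence anisotropy. Compound at 5 μM was titrated with 0–25 μM FtsZ in 50 mM Tris·HCl pH 7.4, 50 mM KCl, 2 mM magnesium acetate. Samples were incubated 5 min at 25 °C, excited at 245 nm with emission at 318 nm, and G-corrected. Runs were in triplicate and averaged. Kd was obtained by nonlinear least-squares fit. SaFtsZ was expressed in E. coli BL21(DE3) and purified by ammonium sulfate, MonoQ and Superdex-200.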

[15] = target: T4, Cell division protein FtsZ (Escherichia coli K-12, UniProt P0A9A6); assay: Binding affinity to Escherichia coli FtsZ at 25 degC by fluorescence anisotropy assay
T4 sequence (P0A9A6 whole entry): T1 sequence (whole entry)

[16] = Binding affinity to Enterococcus faecalis FtsZ at 25 degC by fluorescence anisotropy assay
Staphylococcus aureus [17] = assay: microbe, parasite or virus in culture; type: functional; details: 8325-4, 24 h; remark: listed apart in the source

Chain of Tubulin beta chain (Sus scrofa) (P02554 whole entry): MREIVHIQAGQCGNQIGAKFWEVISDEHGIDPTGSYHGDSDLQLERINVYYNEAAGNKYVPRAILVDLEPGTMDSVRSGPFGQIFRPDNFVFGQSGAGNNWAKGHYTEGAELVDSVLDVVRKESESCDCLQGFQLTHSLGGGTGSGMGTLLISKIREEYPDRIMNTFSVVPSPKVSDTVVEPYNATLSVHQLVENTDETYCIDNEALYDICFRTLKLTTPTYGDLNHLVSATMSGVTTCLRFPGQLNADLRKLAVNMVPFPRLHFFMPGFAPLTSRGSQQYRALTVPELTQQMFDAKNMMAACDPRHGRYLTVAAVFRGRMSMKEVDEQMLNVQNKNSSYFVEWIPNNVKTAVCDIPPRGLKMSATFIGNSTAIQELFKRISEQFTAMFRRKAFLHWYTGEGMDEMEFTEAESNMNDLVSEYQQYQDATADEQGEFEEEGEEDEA

Compound	inhibition [1]	MIC (Escherichia coli [2])	MIC (Escherichia coli [3])	MIC (Escherichia coli [4])	MIC (Enterococcus faecalis [5])	MIC (Enterococcus faecalis [6])	MIC (Staphylococcus aureus [7])	MIC (Staphylococcus aureus [8])	MIC (Staphylococcus aureus [9])	MIC (Staphylococcus aureus [10])	Activity (Enterococcus faecalis [11])	Activity [12]	Activity [13]	Kd [14]	Kd [15]	Kd [16]	MBC (Staphylococcus aureus [17])
COC(=O)Nc1nc2cc(C(=O)c3cccs3)ccc2[nH]1	Active	–	–	–	–	–	–	–	–	–	–	–	–	–	–	–	–
CC(C)(C)c1ccc(-c2cc(CNC(=N)N)ncn2)cc1	–	32 µg/mL (≈ 113 µM)	> 64 µg/mL	> 64 µg/mL	> 64 µg/mL	> 64 µg/mL	32 µg/mL (≈ 113 µM)	64 µg/mL (≈ 226 µM)	32 µg/mL (≈ 113 µM)	64 µg/mL (≈ 226 µM)	inactive	inactive	inactive	Not Active	Not Active	Not Active	–
CCC[C@@H]1C[C@@H](C(=O)N[C@@H]([C@H]2O[C@H](SC)[C@H](O)[C@@H](O)[C@H]2O)[C@H](C)Cl)N(C)C1.Cl [CLINDAMYCIN HYDROCHLORIDE]	–	–	–	–	> 64 µg/mL	2 µg/mL	> 64 µg/mL	> 64 µg/mL	0.063 µg/mL	0.031 µg/mL	–	–	inactive	–	–	–	–
CN[C@H](CC(C)C)C(=O)N[C@H]1C(=O)N[C@@H](CC(N)=O)C(=O)N[C@H]2C(=O)N[C@H]3C(=O)N[C@H](C(=O)N[C@H](C(=O)O)c4cc(O)cc(O)c4-c4cc3ccc4O)[C@H](O)c3ccc(c(Cl)c3)Oc3cc2cc(c3O[C@@H]2O[C@H](CO)[C@@H](O)[C@H](O)[C@H]2O[C@H]2C[C@](C)(N)[C@H](O)[C@H](C)O2)Oc2ccc(cc2Cl)[C@H]1O.Cl [VANCOMYCIN HYDROCHLORIDE]	–	–	–	–	> 64 µg/mL	1 µg/mL	–	–	–	–	inactive	–	–	–	–	–	1 µg/mL
CC(C)(C)c1ccc(-c2ccnc(CNC(=N)N)c2)cc1	–	8 µg/mL (≈ 28.3 µM)	64 µg/mL (≈ 227 µM)	64 µg/mL (≈ 227 µM)	64 µg/mL (≈ 227 µM)	32 µg/mL (≈ 113 µM)	8 µg/mL (≈ 28.3 µM)	16 µg/mL (≈ 56.7 µM)	8 µg/mL (≈ 28.3 µM)	8 µg/mL (≈ 28.3 µM)	inactive	inactive	inactive	Not Active	Not Active	Not Active	–
CC[C@H]1OC(=O)[C@H](C)[C@@H](O[C@H]2C[C@@](C)(OC)[C@@H](O)[C@H](C)O2)[C@H](C)[C@@H](O[C@@H]2O[C@H](C)C[C@H](N(C)C)[C@H]2O)[C@](C)(O)C[C@@H](C)C(=O)[C@H](C)[C@@H](O)[C@]1(C)O [ERYTHROMYCIN]	–	–	–	–	> 64 µg/mL	1 µg/mL (≈ 1.36 µM)	> 64 µg/mL	> 64 µg/mL	0.25 µg/mL (≈ 0.341 µM)	0.125 µg/mL (≈ 0.17 µM)	–	–	–	–	–	–	32 µg/mL (≈ 43.6 µM)

From ChEMBL document CHEMBL2176974, “A bactericidal guanidinomethyl biaryl that alters the dynamics of bacterial FtsZ polymerization” (J Med Chem, 2012)
